Source: ChEMBL document CHEMBL4354800, “Amphiphilic nebramine-based hybrids Rescue legacy antibiotics from intrinsic resistance in multidrug-resistant Gram-negative bacilli” (Eur J Med Chem, 2019)

Assays:
[1] = system: Pseudomonas aeruginosa; test: Potentiation of minocycline-induced antibacterial activity against MDR/XDR Pseudomonas aeruginosa isolate PA259-96918 harboring GyrA T83I mutant assessed as fold reduction in minocycline MIC at 9 uM incubated for 18 hrs by broth microdilution method; assay type: functional
[2] = system: Pseudomonas aeruginosa; test: Potentiation of ciprofloxacin-induced antibacterial activity against MDR/XDR Pseudomonas aeruginosa isolate 101885 harboring GyrA T83I mutant assessed as fold reduction in ciprofloxacin MIC at 9 uM incubated for 18 hrs by broth microdilution method; assay type: functional
[3] = system: Pseudomonas aeruginosa; test: Potentiation of minocycline-induced antibacterial activity against MDR/XDR Pseudomonas aeruginosa isolate 101885 harboring GyrA T83I mutant assessed as fold reduction in minocycline MIC at 9 uM incubated for 18 hrs by broth microdilution method; assay type: functional
[4] = system: Pseudomonas aeruginosa; test: Potentiation of ciprofloxacin-induced antibacterial activity against MDR/XDR Pseudomonas aeruginosa isolate 91433 devoid of GyrA T83I mutant assessed as fold reduction in ciprofloxacin MIC at 9 uM incubated for 18 hrs by broth microdilution method; assay type: functional
[5] = system: Pseudomonas aeruginosa; test: Potentiation of rifampicin-induced antibacterial activity against wild type Pseudomonas aeruginosa PAO1 assessed as fold reduction in rifampicin MIC at 9 uM incubated for 18 hrs by broth microdilution method; assay type: functional
In short: (§1)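 CLSI broth microdilution. Overnight cultures were set to 0.5 McFarland in saline, diluted 1:50 in Mueller-Hinton broth to a final 5 × 10^5 CFU/mL, and incubated 18 h at 37 °C against 2-fold antibiotic dilutions. A fixed adjuvant level was present throughout. MIC = lowest concentration with no visible turbidity, confirmed at 590 nm. Potentiation = fold drop in antibiotic MIC versus antibiotic alone.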

[6] = system: Klebsiella pneumoniae; test: Potentiation of minocycline-induced antibacterial activity against Klebsiella pneumoniae 113254 assessed as fold reduction in minocycline MIC at 4.1 uM incubated for 18 hrs by broth dilution method; assay type: functional
In short: (§2)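 Antibiotic MIC determined by CLSI broth microdilution (MHB, 5 × 10^5 CFU/mL, 18 h, 37 °C), once alone and once with a fixed concentration of the adjuvant. Potentiation is the ratio of the antibiotic MIC alone to its MIC in the presence of the adjuvant.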

[7] = system: Acinetobacter baumannii; test: Antimicrobial activity against multidrug-resistant Acinetobacter baumannii AB110193 incubated for 18 hrs by broth dilution method; assay type: functional; conditions: AB110193, 18 h
In short: (§3)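 Broth microdilution per CLSI: overnight cultures set to 0.5 McFarland in saline, diluted 1:50 in Mueller-Hinton broth to a final 5 × 10^5 CFU/mL, added to 2-fold serial dilutions, incubated 18 h at 37 °C; MIC is the lowest concentration without visible turbidity, confirmed at 590 nm.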

[8] = system: Enterobacter cloacae; test: Potentiation of minocycline-induced antibacterial activity against Enterobacter cloacae 117029 assessed as fold reduction in minocycline MIC at 4.1 uM incubated for 18 hrs by broth dilution method; assay type: functional; in short: as §2
[9] = system: Acinetobacter baumannii; test: Antimicrobial activity against multidrug-resistant Acinetobacter baumannii ATCC 17978 incubated for 18 hrs by broth dilution method; assay type: functional; conditions: ATCC 17978, 18 h; in short: as §3
[10] = Toxicity in Galleria mellonella larvae assessed as tolerability by measuring larval survival at 100 mg/kg incubated for > 96 hrs; assay type: organism-based; conditions: in vivo
In short: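 Uninfected G. mellonella larvae, ten per group, were injected with agent alone at 100 or 200 mg/kg. Larvae were held at 37 °C and monitored for survival for 96 h.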

[11] = system: Klebsiella pneumoniae; test: Potentiation of rifampicin-induced antibacterial activity against Klebsiella pneumoniae 116381 assessed as fold reduction in rifampicin MIC at 4.1 uM incubated for 18 hrs by broth dilution method; assay type: functional; in short: as §2
[12] = system: Escherichia coli; test: Antimicrobial activity against Escherichia coli ATCC 25922 incubated for 18 hrs by broth dilution method; assay type: functional; conditions: ATCC 25922, 18 h
In short: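 CLSI broth microdilution. Overnight cultures were adjusted to 0.5 McFarland in saline, diluted 1:50 in Mueller-Hinton broth, and inoculated at a final 5 × 10^5 CFU/mL. Compounds were tested as 2-fold serial dilutions and incubated 18 h at 37 °C. MIC was the lowest concentration with no visible turbidity, confirmed by absorbance at 590 nm.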

[13] = system: Pseudomonas aeruginosa; test: Potentiation of minocycline-induced antimicrobial activity against MDR/XDR Pseudomonas aeruginosa isolate PA262-101856 harboring GyrA Thr83Ile mutant assessed as minocycline MIC50 incubated for 18 hrs by broth microdilution method (reference value: 16 microg/ml); assay type: functional; conditions: isolate PA262-101856, 18 h
[14] = system: Pseudomonas aeruginosa; test: Potentiation of ciprofloxacin-induced antibacterial activity against MDR/XDR Pseudomonas aeruginosa isolate 100036 harboring GyrA T83I mutant assessed as fold reduction in ciprofloxacin MIC at 7.5 uM incubated for 18 hrs by broth microdilution method; assay type: functional
[15] = system: Pseudomonas aeruginosa; test: Potentiation of minocycline-induced antimicrobial activity against MDR/XDR Pseudomonas aeruginosa isolate PA259-96918 harboring GyrA Thr83Ile mutant assessed as minocycline MIC50 incubated for 18 hrs by broth microdilution method (reference value: 16 microg/ml); assay type: functional; conditions: isolate PA259-96918, 18 h
[16] = system: Pseudomonas aeruginosa; test: Potentiation of ciprofloxacin-induced antibacterial activity against MDR/XDR Pseudomonas aeruginosa isolate PA262-101856 harboring GyrA T83I mutant assessed as fold reduction in ciprofloxacin MIC at 7.5 uM incubated for 18 hrs by broth microdilution method; assay type: functional
[17] = system: Pseudomonas aeruginosa; test: Potentiation of minocycline-induced antibacterial activity against MDR/XDR Pseudomonas aeruginosa isolate PA262-101856 harboring GyrA T83I mutant assessed as fold reduction in minocycline MIC at 7.5 uM incubated for 18 hrs by broth microdilution method; assay type: functional
[18] = system: Pseudomonas aeruginosa; test: Potentiation of minocycline-induced antimicrobial activity against MDR/XDR Pseudomonas aeruginosa isolate PA259-96918 harboring GyrA Thr83Ile mutant assessed as minocycline MIC80 incubated for 18 hrs by broth microdilution method (reference value: 32 microg/ml); assay type: functional; conditions: isolate PA259-96918, 18 h
[19] = system: Pseudomonas aeruginosa; test: Potentiation of minocycline-induced antibacterial activity against MDR/XDR Pseudomonas aeruginosa isolate PA260-97103 harboring GyrA T83I mutant assessed as fold reduction in minocycline MIC at 7.5 uM incubated for 18 hrs by broth microdilution method; assay type: functional
[20] = system: Pseudomonas aeruginosa; test: Potentiation of minocycline-induced antimicrobial activity against MDR/XDR Pseudomonas aeruginosa isolate PA260-97103 harboring GyrA Thr83Ile mutant assessed as minocycline MIC50 incubated for 18 hrs by broth microdilution method (reference value: 16 microg/ml); assay type: functional; conditions: isolate PA260-97103, 18 h
[21] = system: Pseudomonas aeruginosa; test: Potentiation of rifampicin-induced antimicrobial activity against MDR/XDR Pseudomonas aeruginosa isolate 101885 harboring GyrA Thr83Ile mutant assessed as rifampicin MIC50 incubated for 18 hrs by broth microdilution method (reference value: 8 microg/ml); assay type: functional; conditions: isolate 101885, 18 h
[22] = system: Acinetobacter baumannii; test: Potentiation of rifampicin-induced antibacterial activity against multidrug-resistant Acinetobacter baumannii AB027 assessed as fold reduction in rifampicin MIC at 7.5 uM incubated for 18 hrs by broth dilution method; assay type: functional; in short: as §1
[23] = system: Pseudomonas aeruginosa; test: Potentiation of moxifloxacin-induced antibacterial activity against MDR/XDR Pseudomonas aeruginosa isolate PA260-97103 harboring GyrA T83I mutant assessed as fold reduction in moxifloxacin MIC at 7.5 uM incubated for 18 hrs by broth microdilution method; assay type: functional; in short: as §1

Cl.Cl.Cl.Cl.Cl.Cl.NC[C@H]1O[C@H](O[C@H]2[C@H](OCCCCCCCCCCN3CCN(Cc4cccc5ccccc45)CC3)[C@@H](O)[C@H](N)C[C@@H]2N)[C@H](N)C[C@@H]1O
fold change (FC) [1]: 64 | fold change (FC) [2]: 8 | fold change (FC) [3]: 64 | fold change (FC) [4]: 8 | fold change (FC) [5]: 256

Cl.Cl.Cl.Cl.Cl.NC[C@H]1O[C@H](O[C@H]2[C@H](OCCCCCCCCCCCCN3CCN(c4cc5c(cc4F)c(=O)c(C(=O)O)cn5C4CC4)CC3)[C@@H](O)[C@H](N)C[C@@H]2N)[C@H](N)C[C@@H]1O
fold change (FC) [6]: 2 | MIC [7]: > 128 µg/mL | fold change (FC) [8]: 16 | MIC [9]: 128 µg/mL | Activity [10]: Non-Toxic | fold change (FC) [11]: >=128 | MIC [12]: 8 µg/mL

COc1c(N2C[C@@H]3CCCN(CCCCCCCCCCCCO[C@@H]4[C@@H](O)[C@H](N)C[C@H](N)[C@H]4O[C@H]4O[C@H](CN)[C@@H](O)C[C@H]4N)[C@@H]3C2)c(F)cc2c(=O)c(C(=O)O)cn(C3CC3)c12.Cl.Cl.Cl.Cl.Cl
MIC50 [13]: 0.5 µg/mL | fold change (FC) [14]: 2 | MIC50 [15]: 0.5 µg/mL | fold change (FC) [16]: 4 | fold change (FC) [17]: 32 | MIC80 [18]: 1 µg/mL | fold change (FC) [19]: 32 | MIC50 [20]: 0.5 µg/mL | MIC50 [21]: 0.06 µg/mL | fold change (FC) [22]: 32 | fold change (FC) [23]: 64
